Assay results taken from ChEMBL document CHEMBL4334446, “Evaluating the effects of fluorine on biological properties and metabolic stability of some antitubulin 3-substituted 7-phenyl-pyrroloquinolinones” (Eur J Med Chem, 2019).

Experiments:
HL-60 = test: Growth inhibition of human HL60 cells incubated for 72 hrs by MTT assay; format: functional; conditions: HL-60, 72 h
In short: (§1)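 Leukemia lines were grown in RPMI-1640; the CEM^Vbl-100 medium also contained 100 ng/mL vinblastine. Cells were seeded at 8 × 10³ per well and left 18 h at 37 °C, 5% CO2. Medium was then replaced with fresh medium holding graded compound concentrations (DMSO stocks), in triplicate, for 72 h. Viability was read by MTT, and GI50 = concentration inhibiting proliferation 50%.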

MDA-MB-468 = test: Growth inhibition of human MDA-MB-468 cells incubated for 72 hrs by MTT assay; format: functional; conditions: MDA-MB-468, 72 h
RS4-11 = test: Growth inhibition of human RS4:11 cells incubated for 72 hrs by MTT assay; format: functional; conditions: RS4-11, 72 h; in short: as §1
MDA-MB-231 = test: Growth inhibition of human MDA-MB-231 cells incubated for 72 hrs by MTT assay; format: functional; conditions: MDA-MB-231, 72 h
[1] = Growth inhibition of human DND41 cells incubated for 72 hrs by MTT assay; format: functional; conditions: DND41, 72 h; in short: as §1
A2058 = test: Growth inhibition of human A2058 cells incubated for 72 hrs by MTT assay; format: functional; conditions: A2058, 72 h
HT-29 = test: Growth inhibition of human HT-29 cells incubated for 72 hrs by MTT assay; format: functional; conditions: HT-29, 72 h
HeLa = test: Growth inhibition of human HeLa cells incubated for 72 hrs by MTT assay; format: functional
Jurkat = test: Growth inhibition of human Jurkat cells incubated for 72 hrs by MTT assay; format: functional; in short: as §1
A-375 = test: Growth inhibition of human A375 cells incubated for 72 hrs by MTT assay; format: functional; conditions: A-375, 72 h
MCF7 = test: Growth inhibition of human MCF7 cells incubated for 72 hrs by MTT assay; format: functional; conditions: MCF7, 72 h
[2] = Selectivity ratio of GI50 for human PBL cells to GI50 for human DND41 cells incubated for 72 hrs by MTT assay
In short: (§2)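 Leukemia cells (CEM, DND-41, Jurkat) were grown in RPMI-1640 at 8×10³ cells/well and left 18 h. Donor PBL were gradient-separated, held overnight in RPMI-1640/10% FBS, and non-adherent cells set at 5×10^5 cells/mL without PHA (resting). Both were exposed 72 h to graded concentrations, read by MTT. The ratio is PBL GI50 over leukemia GI50.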

[3] = Growth inhibition of human PBL cells incubated for 72 hrs by MTT assay; format: cell-based; conditions: PBL cells (peripheral blood lymphocytes)
In short: (§3)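 PBL from healthy donors were isolated on a Lymphoprep gradient, held overnight in RPMI-1640 with 10% FBS, and the non-adherent cells resuspended at 5 × 10^5 cells/mL. Proliferating cultures got 2.5 µg/mL PHA; resting cultures got none. Compound was added at several concentrations for 72 h and viability read by MTT. GI50 reported as mean ± SEM of three experiments.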

[4] = Growth inhibition of multidrug-resistant human CEM/VBL100 cells incubated for 72 hrs by MTT assay; format: functional; conditions: CEM/VBL100, 72 h; in short: as §1
[5] = Growth inhibition of PHA-stimulated human PBL cells incubated for 72 hrs by MTT assay; format: cell-based; conditions: PHA-stimulated PBL cells (peripheral blood lymphocytes); in short: as §3
[6] = Selectivity ratio of GI50 for PHA-stimulated human PBL cells to GI50 for human DND41 cells incubated for 72 hrs by MTT assay
In short: (§4)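 Leukemia cells (CEM, DND-41, Jurkat) were grown in RPMI-1640 at 8×10³ cells/well and left 18 h. Donor PBL were gradient-separated, held overnight, and non-adherent cells set at 5×10^5 cells/mL with 2.5 µg/mL PHA. Both were exposed 72 h at 37 °C to graded compound concentrations, read by MTT. The ratio is PBL GI50 over leukemia GI50.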

[7] = Selectivity ratio of GI50 for human PBL cells to GI50 for human CEM cells incubated for 72 hrs by MTT assay; format: functional; in short: as §2
CCRF-CEM = test: Growth inhibition of human CEM cells incubated for 72 hrs by MTT assay; format: functional; in short: as §1
[8] = Selectivity ratio of GI50 for human PBL cells to GI50 for human Jurkat cells incubated for 72 hrs by MTT assay; in short: as §2
[9] = Metabolic stability in human liver microsomes assessed as parent compound decline at 10 uM incubated for 60 mins in presence of NADPH by HPLC analysis; format: ADME, Microsome; conditions: read-out: Drug degradation
In short: (§5)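 Compound (10 µM) was incubated 0 or 60 min at 37 °C with pooled HLMs (1 mg/mL), with or without 1 mM NADPH, or in buffer only (0.1 M KH2PO4 pH 7.4). Reactions were stopped with ice-cold acetonitrile. Remaining parent was measured by HPLC-fluorescence relative to 0 min; mean ± SD, n = 3.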

[10] = Metabolic stability in human liver microsomes assessed as parent compound decline at 10 uM incubated for 60 mins in absence of NADPH by HPLC analysis; format: ADME, Microsome; conditions: read-out: Drug degradation; in short: as §5
[11] = Selectivity ratio of GI50 for PHA-stimulated human PBL cells to GI50 for human Jurkat cells incubated for 72 hrs by MTT assay; in short: as §4
[12] = Selectivity ratio of GI50 for PHA-stimulated human PBL cells to GI50 for human CEM cells incubated for 72 hrs by MTT assay; in short: as §4
Tubulin (Bos taurus) = Tubulin (Bos taurus) (UniProt Q6B856+Q862L2+Q862F3); test: Inhibition of [3H]colchicine binding to bovine brain tubulin at 5 uM relative to control
In short: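 Bovine brain tubulin at 1 µM was incubated with 5 µM [3H]colchicine and the test compound at 5 µM. Inhibition of colchicine binding was measured relative to a control.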

Tubulin = Tubulin (Bos taurus, UniProt Q6B856+Q862L2+Q862F3); test: Inhibition of bovine brain tubulin polymerization preincubated for 15 mins followed by GTP addition and measured for 20 mins by turbidimetry-based spectrophotometric method
In short: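 Bovine brain tubulin (10 µM) was preincubated with varying compound concentrations in 0.8 M monosodium glutamate, pH 6.6, for 15 min at 30 °C, then cooled to 0 °C. GTP was added to 0.4 mM final and the mix warmed to 30 °C. Turbidity was followed at 350 nm. IC50 = concentration inhibiting extent of assembly 50% after 20 min.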

[13] = Metabolic stability in human liver microsomes assessed as half life at 10 uM incubated for 30 mins in presence of NADPH by HPLC analysis; format: ADME, Microsome
In short: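 Compound (10 µM) was incubated at 37 °C with 0.5 mg/mL pooled HLMs and 1 mM NADPH in 0.1 M KH2PO4 pH 7.4, sampled at 0, 2, 5, 15 and 30 min. Controls without NADPH, or buffer only, ran 0 and 30 min. Parent was quantified by HPLC-fluorescence as % of the 0 min level, n = 3. t1/2 = 0.693/k, with k from regression of ln % remaining versus time.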

[14] = Stability in phosphate buffer at pH 7.4 at 10 uM incubated for 30 mins by HPLC analysis; format: physicochemical; conditions: pH 7.4, 0.5 h
In short: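 No microsomes or NADPH: compound (10 μM final) held in 0.1 M KH₂PO₄ pH 7.4 at 37 °C. Samples taken at 0 and 30 min, quenched with ice-cold acetonitrile, centrifuged, analysed by HPLC with fluorescence detection. Percent parent remaining relative to 0 min; mean ± SD, n = 3.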

[15] = Time-dependent metabolic stability in human liver microsomes at 10 uM incubated for 30 mins in presence of NADPH by HPLC analysis; format: ADME, Microsome; conditions: 0.5 h
In short: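 Pooled mixed-gender HLMs (0.5 mg/mL) plus 1 mM NADPH in 0.1 M KH₂PO₄ pH 7.4, compound 10 μM final, 37 °C. Reaction started with microsomes after 3-min equilibration. Stopped with ice-cold acetonitrile at 0, 2, 5, 15, 30 min, then HPLC-fluorescence of supernatant. Percent remaining vs 0 min (mean ± SD, n = 3). Half-life = 0.693/k from linear regression of Ln % remaining vs time.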

[16] = Metabolic stability in human liver microsomes at 10 uM incubated for 15 mins in presence of NADPH and non-selective CYP inhibitor quercetin by HPLC analysis; format: ADME, Microsome; conditions: 0.25 h
In short: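 Compound (10 µM) was incubated 0 and 15 min at 37 °C with pooled HLMs and 1 mM NADPH in 0.1 M KH2PO4 pH 7.4, with or without 100 µM quercetin. Parent remaining was measured by HPLC-fluorescence relative to 0 min; mean ± SD, n = 3.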

[17] = Metabolic stability in human liver microsomes at 10 uM incubated for 30 mins in phosphate buffer at pH 7.4 by HPLC analysis; format: ADME, Microsome; conditions: pH 7.4, 0.5 h
In short: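 Test compound (10 μM, final) incubated at 37 °C with pooled mixed-gender HLMs (0.5 mg/mL) in 0.1 M KH₂PO₄ pH 7.4 without NADPH. Sampled at 0 and 30 min, quenched with ice-cold acetonitrile, centrifuged, supernatant analysed by HPLC with fluorescence detection (ex 344/em 493 nm). Percent remaining calculated from peak area relative to 0 min; mean ± SD, n = 3.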

Row | Compound | GI50 (HL-60) | GI50 (MDA-MB-468) | GI50 (RS4-11) | GI50 (MDA-MB-231) | GI50 [1] | GI50 (A2058) | GI50 (HT-29) | GI50 (HeLa) | GI50 (Jurkat) | GI50 (A-375) | GI50 (MCF7) | RatioGI50 [2] | GI50 at 72 h [3] | GI50 [4] | GI50 at 72 h [5] | RatioGI50 [6] | RatioGI50 [7] | GI50 (CCRF-CEM) | inhibition (Tubulin (Bos taurus)) | IC50 (Tubulin) | further results
1 | O=C(Oc1cc(-c2ccccc2)nc2ccc3[nH]ccc3c12)c1ccccc1F | 2310 nM | 1320 nM | 697 nM | 5590 nM | 2420 nM | 1490 nM | 216 nM | 501 nM | 324 nM | 2550 nM | 3460 nM | – | – | – | – | – | – | – | – | – | –
2 | O=C(c1ccccc1)n1ccc2c3c(=O)cc(-c4ccccc4)[nH]c3ccc21 | 2 nM | – | 0.3 nM | – | – | – | 0.1 nM | 0.2 nM | 16 nM | – | 0.2 nM | 10000 - 30000 | > 100000 nM | 3.1 nM | 2700 nM | 10000 - 30000 | 10000 - 30000 | 2.5 nM | – | – | RatioGI50 [8]: 10000 - 30000; metabolised at 1 h, 10 µM [9]: 20%; metabolised at 1 h, 10 µM [10]: 20%; RatioGI50 [11]: 10000 - 30000; RatioGI50 [12]: 10000 - 30000
3 | O=C(c1ccccc1F)n1ccc2c3c(=O)cc(-c4ccccc4)[nH]c3ccc21 | 276 nM | 70 nM | 120 nM | 3030 nM | 240 nM | 322 nM | 26.6 nM | 9.3 nM | 53.7 nM | 332 nM | 1080 nM | – | – | – | – | – | – | – | 34% | 1300 nM | metabolised at 1 h, 10 µM [9]: 20%; metabolised at 1 h, 10 µM [10]: 20%
4 | CCn1ccc2c3c(=O)cc(-c4ccc(F)cc4)[nH]c3ccc21 | 1440 nM | 43 nM | 293 nM | 206 nM | 477 nM | 1180 nM | 447 nM | 340 nM | 334 nM | 69.8 nM | 51.3 nM | – | – | – | – | – | – | – | 12% | 3700 nM | half-life at 10 µM [13]: 10.6 min; Stability [14]: Stable; Stability [15]: Unstable; Stability [16]: Stable; Stability [17]: Stable
5 | CCn1ccc2c3c(=O)cc(-c4cccc(F)c4)[nH]c3ccc21 | 0.08 nM | 15 nM | 0.07 nM | 69 nM | 0.13 nM | 3.5 nM | 0.9 nM | 0.7 nM | 0.11 nM | 11.4 nM | 52.7 nM | 10000 - 30000 | 31300 nM | 0.8 nM | 10800 nM | 10000 - 30000 | 10000 - 30000 | 2.2 nM | 83% | 780 to 840 nM | half-life at 10 µM [13]: 11.8 min; Stability [14]: Stable; Stability [15]: Unstable; Stability [16]: Stable; Stability [17]: Stable; RatioGI50 [8]: 10000 - 30000; RatioGI50 [11]: 10000 - 30000; RatioGI50 [12]: 10000 - 30000
